According to ChEMBL document CHEMBL1142140, “Activity of ribavirin against Hantaan virus correlates with production of ribavirin-5'-triphosphate, not with inhibition of IMP dehydrogenase” (2007):
Active and inactive are the calls of the source. The calls are words filed in the database; no cut-off is given here.

Columns and labels:
Vero [1] = test: Effect on metabolism of 40 ug/ml RBV in Vero E6 cells assessed as RBV-TP concentration at 5 ug/ml after 24 h; assay type: functional, Chlorocebus sabaeus
Summary of the method: (§1)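 Vero E6 cells were given [3H]RBV for 24 h at 37°C, alone or with added MPA (experiment 1) or guanosine (experiment 2). Perchloric acid extracts were resolved on SAX HPLC, and RBV-MP and RBV-TP were quantified by counting 1-min fractions. Values are the mean ± SD of three measurements, and the experiment was repeated twice.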

Vero [2] = test: Effect on metabolism of 10 ug/ml RBV in Vero E6 cells assessed as RBV-MP concentration at 5 ug/ml after 24 h; assay type: functional, Chlorocebus sabaeus; summary of the method: as §1
Vero [3] = test: Effect on metabolism of 40 ug/ml RBV in Vero E6 cells assessed as RBV-MP concentration at 1 ug/ml after 24 h; assay type: functional, Chlorocebus sabaeus; summary of the method: as §1
Vero [4] = test: Effect on metabolism of 10 ug/ml RBV in Vero E6 cells assessed as RBV-MP concentration at 2 ug/ml after 24 h; assay type: functional, Chlorocebus sabaeus; summary of the method: as §1
Vero [5] = test: Effect on metabolism of 40 ug/ml RBV in Vero E6 cells assessed as RBV-MP concentration at 2 ug/ml after 24 h; assay type: functional, Chlorocebus sabaeus; summary of the method: as §1
[6] = Inhibition of viral RNA levels in HTNV76-118-infected Vero E6 cells at 10 ug/ml; assay type: functional, Hantaan virus; conditions: Orthohantavirus hantanense, 76-118, Vero
Vero [7] = test: Effect on metabolism of 10 ug/ml RBV in Vero E6 cells assessed as RBV-TP concentration at 2 ug/ml after 24 h; assay type: functional, Chlorocebus sabaeus; summary of the method: as §1
Vero [8] = test: Decrease in GTP level in Vero E6 cells at 40 ug/ml after 24 h; assay type: functional, Chlorocebus sabaeus; set-up: scale not given: the % may be the effect or the level left
Vero [9] = test: Effect on metabolism of 40 ug/ml RBV in Vero E6 cells assessed as RBV-MP concentration at 5 ug/ml after 24 h; assay type: functional, Chlorocebus sabaeus; summary of the method: as §1
Vero [10] = test: Effect on metabolism of 40 ug/ml RBV in Vero E6 cells assessed as RBV-TP concentration at 2 ug/ml after 24 h; assay type: functional, Chlorocebus sabaeus; summary of the method: as §1
Vero [11] = test: Effect on metabolism of 10 ug/ml RBV in Vero E6 cells assessed as RBV-TP concentration at 5 ug/ml after 24 h; assay type: functional, Chlorocebus sabaeus; summary of the method: as §1
Vero [12] = test: Effect on metabolism of 10 ug/ml RBV in Vero E6 cells assessed as RBV-TP concentration at 1 ug/ml after 24 h; assay type: functional, Chlorocebus sabaeus; summary of the method: as §1
Vero [13] = test: Decrease in GTP level in Vero E6 cells at 2.5 ug/ml; assay type: functional, Chlorocebus sabaeus; set-up: scale not given: the % may be the effect or the level left
Summary of the method: (§2)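 Confluent 3-day-old Vero E6 cells incubated at 37°C with drug: 10 μg/ml RBV or 2.5 μg/ml MPA over a 0–72 h time course; RBV for 4 h; 10 μg/ml guanosine for 24 h. Ice-cold 0.5 M perchloric acid extracts neutralized with KOH, then SAX HPLC with an NH4H2PO4 gradient from pH 2.8 to 3.7. GTP and ATP read at 260 nm; mean of three measurements.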

Vero [14] = test: Effect on metabolism of 40 ug/ml RBV in Vero E6 cells assessed as RBV-TP concentration at 1 ug/ml after 24 h; assay type: functional, Chlorocebus sabaeus; summary of the method: as §1
Vero [15] = test: Effect on metabolism of 10 ug/ml RBV in Vero E6 cells assessed as RBV-MP concentration at 1 ug/ml after 24 h; assay type: functional, Chlorocebus sabaeus; summary of the method: as §1
Vero [16] = test: Inhibition of MPA effect on viral RNA in HTNV 76-118-infected Vero E6 cells at 35 uM; assay type: functional, cell-based; conditions: Hantaan virus
Vero [17] = test: Effect on metabolism of 40 ug/ml RBV in Vero E6 cells assessed as RBV-TP concentration at 10 ug/ml after 24 h; assay type: functional, Chlorocebus sabaeus; summary of the method: as §1
Vero [18] = test: Effect on metabolism of 10 ug/ml RBV in Vero E6 cells assessed as RBV-TP concentration at 10 ug/ml after 24 h; assay type: functional, Chlorocebus sabaeus; summary of the method: as §1
Vero [19] = test: Effect on metabolism of 10 ug/ml RBV in Vero E6 cells assessed as RBV-MP concentration at 10 ug/ml after 24 h; assay type: functional, Chlorocebus sabaeus; summary of the method: as §1
Vero [20] = test: Inhibition of 1 ug/ml RBV-induced depression in intracellular GTP level in Vero E6 cells at 35 uM after 24 h; assay type: functional, cell-based; conditions: Chlorocebus sabaeus
Vero [21] = test: Effect on metabolism of 40 ug/ml RBV in Vero E6 cells assessed as RBV-MP concentration at 10 ug/ml after 24 h; assay type: functional, Chlorocebus sabaeus; summary of the method: as §1
Vero [22] = test: Inhibition of 40 ug/ml RBV-induced depression in intracellular GTP level in Vero E6 cells at 35 uM after 24 h; assay type: functional, cell-based; conditions: Chlorocebus sabaeus
Summary of the method: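 Vero E6 cells were treated for 24 h with 40 μg/ml RBV, with or without 10 μg/ml guanosine. Acid-soluble (perchloric acid) extracts were run on SAX HPLC, and GTP and ATP were quantified by UV at 260 nm. Values are the mean of three measurements.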

Vero [23] = test: Increase in GTP level in Vero E6 cells at 35 uM after 24 hr relative to control; assay type: functional, Chlorocebus sabaeus; summary of the method: as §2
[24] = Inhibition of viral RNA levels in HTNV 76-118-infected Vero E6 cells at 40 ug/ml after 3 days; assay type: functional, Hantaan virus; conditions: Orthohantavirus hantanense, 76-118, Vero, 72 h
Vero [25] = test: RBV metabolism in Vero E6 cells assessed as RBV-TP concentration at 40 ug/ml after 24 h; assay type: functional, Chlorocebus sabaeus; summary of the method: as §1
Vero [26] = test: RBV metabolism in Vero E6 cells assessed as RBV-MP concentration at 40 ug/ml after 24 h; assay type: functional, Chlorocebus sabaeus; summary of the method: as §1
Vero [27] = test: Decrease in GTP level in Vero E6 cells at 40 ug/ml after 4 h; assay type: functional, cell-based; conditions: Chlorocebus sabaeus; summary of the method: as §2
[28] = Inhibition of viral RNA levels in HTNV76-118-infected Vero E6 cells at 0.5 ug/ml; assay type: functional, Hantaan virus; conditions: Orthohantavirus hantanense, 76-118, Vero
Vero [29] = test: RBV metabolism in Vero E6 cells assessed as RBV-TP concentration at 10 ug/ml after 24 h; assay type: functional, Chlorocebus sabaeus; summary of the method: as §1
Vero [30] = test: RBV metabolism in Vero E6 cells assessed as RBV-MP concentration at 10 ug/ml after 24 h; assay type: functional, Chlorocebus sabaeus; summary of the method: as §1
Vero [31] = test: Decrease in GTP level in Vero E6 cells at 10 ug/ml; assay type: functional, Chlorocebus sabaeus; set-up: scale not given: the % may be the effect or the level left; summary of the method: as §2

## COc1c(C)c2c(c(O)c1C/C=C(\C)CCC(=O)O)C(=O)OC2 [MYCOPHENOLIC ACID]
Vero [1]
  Activity: 26 pmol
Vero [2]
  Activity: 1.2 pmol
Vero [3]
  Activity: 4.2 pmol
Vero [4]
  Activity: 1.3 pmol
Vero [5]
  Activity: 3.8 pmol
[6]
  inhibition at 10 µg/mL: -70%
Vero [7]
  Activity: 6.8 pmol
Vero [8]
  Activity: 80%
Vero [9]
  Activity: 3.9 pmol
Vero [10]
  Activity: 27 pmol
Vero [11]
  Activity: 7 pmol
Vero [12]
  Activity: 7.8 pmol
Vero [13]
  Activity: 90%
Vero [14]
  Activity: 26 pmol
Vero [15]
  Activity: 1.3 pmol

## Nc1nc2c(ncn2[C@@H]2O[C@H](CO)[C@@H](O)[C@H]2O)c(=O)[nH]1 [GUANOSINE]
Vero [16]
  Activity: Active
Vero [17]
  Activity: 65 pmol
Vero [18]
  Activity: 14 pmol
Vero [19]
  Activity: 1.9 pmol
Vero [20]
  Activity: Active
Vero [21]
  Activity: 8.6 pmol
Vero [22]
  Activity: Active
Vero [23]
  Activity: 145%

## NC(=O)c1ncn([C@@H]2O[C@H](CO)[C@@H](O)[C@H]2O)n1 [RIBAVIRIN]
[24]
  inhibition at 40 µg/mL: 99.9%
Vero [25]
  Activity: 22 pmol
Vero [26]
  Activity: 3.2 pmol
Vero [27]
  Activity: Active
[28]
  inhibition at 0.5 µg/mL: -80%
Vero [8]
  Activity: 50%
Vero [29]
  Activity: 6.5 pmol
Vero [30]
  Activity: 1.1 pmol
Vero [31]
  Activity: 40%
